Active and inactive are the calls of the source. The calls are words filed in the database; no cut-off is given here.
Assays:
Assay type in all cases: functional, cell-based
[1] = Anticomplement activity in sheep erythrocytes assessed as concentration required for 50% hemolytic inhibition by classical pathway after 30 mins by spectrophotometry; conditions: Ovis aries; Erythrocyte
How it was run: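 Sheep erythrocytes sensitized with rabbit anti-sheep erythrocyte antibodies in GVB2+. Test sample dilutions in GVB2+ preincubated with guinea pig serum (1:80) at 37 °C for 10 min, then EA added for 30 min at 37 °C. Supernatant OD read at 405 nm. Blank, 100% lysis and sample controls included. CH50 taken from mean of triplicates at each concentration. Heparin served as positive control.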

[2] = Anticomplement activity in New Zealand White rabbit erythrocytes assessed as concentration required for 50% hemolytic inhibition by alternative pathway after 30 mins; conditions: Oryctolagus cuniculus, Erythrocyte
How it was run: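 Samples diluted in GVB-Mg-EGTA and preincubated with 1:10 normal human serum at 37 °C for 10 min. Rabbit erythrocytes (3.0 × 10^8 cells/mL) then added for 30 min at 37 °C. Lysis read as supernatant OD at 405 nm. AP50 expressed as 50% inhibitory concentration. Heparin served as positive control.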

[3] = Anticomplement activity in sheep erythrocytes in C1q-depleted serum assessed as hemolysis by classical pathway at 1.09 mM after 30 mins compound treated in normal human serum; conditions: Ovis aries, Erythrocyte
[4] = Anticomplement activity in sheep erythrocytes in C5-depleted serum assessed as hemolysis by classical pathway at 1.09 mM after 30 mins compound treated in normal human serum; conditions: Ovis aries, Erythrocyte
[5] = Anticomplement activity in sheep erythrocytes in C2-depleted serum assessed as hemolysis by classical pathway at 1.09 mM after 30 mins compound treated in normal human serum; conditions: Ovis aries, Erythrocyte
[6] = Anticomplement activity in sheep erythrocytes in C3-depleted serum assessed as hemolysis by classical pathway at 1.09 mM after 30 mins compound treated in normal human serum; conditions: Ovis aries, Erythrocyte
[7] = Anticomplement activity in sheep erythrocytes in C4-depleted serum assessed as hemolysis by classical pathway at 1.09 mM after 30 mins compound treated in normal human serum; conditions: Ovis aries, Erythrocyte
[8] = Anticomplement activity in sheep erythrocytes in C9-depleted serum assessed as hemolysis by classical pathway at 1.09 mM after 30 mins compound treated in normal human serum; conditions: Ovis aries, Erythrocyte
[9] = Anticomplement activity in sheep erythrocytes in C5-depleted serum assessed as inhibition of hemolysis by classical pathway at 0.45 mM after 30 mins compound treated in normal human serum; conditions: Ovis aries, Erythrocyte
[10] = Anticomplement activity in sheep erythrocytes in C9-depleted serum assessed as inhibition of hemolysis by classical pathway at 0.45 mM after 30 mins compound treated in normal human serum; conditions: Ovis aries, Erythrocyte
[11] = Anticomplement activity in sheep erythrocytes in C3-depleted serum assessed as inhibition of hemolysis by classical pathway at 0.45 mM after 30 mins compound treated in normal human serum; conditions: Ovis aries, Erythrocyte
[12] = Anticomplement activity in sheep erythrocytes in C1q-depleted serum assessed as inhibition of hemolysis by classical pathway at 0.45 mM after 30 mins compound treated in normal human serum; conditions: Ovis aries, Erythrocyte
[13] = Anticomplement activity in sheep erythrocytes in C9-depleted serum assessed as inhibition of hemolysis by classical pathway at 0.54 mM after 30 mins compound treated in normal human serum; conditions: Ovis aries, Erythrocyte
[14] = Anticomplement activity in sheep erythrocytes in C3-depleted serum assessed as inhibition of hemolysis by classical pathway at 0.54 mM after 30 mins compound treated in normal human serum; conditions: Ovis aries, Erythrocyte
[15] = Anticomplement activity in sheep erythrocytes in C1q-depleted serum assessed as inhibition of hemolysis by classical pathway at 0.54 mM after 30 mins compound treated in normal human serum; conditions: Ovis aries, Erythrocyte
[16] = Anticomplement activity in sheep erythrocytes in C5-depleted serum assessed as inhibition of hemolysis by classical pathway at 0.54 mM after 30 mins compound treated in normal human serum; conditions: Ovis aries, Erythrocyte

Structure (SMILES) | INH [1] [mM] | AP50 [2] [mM] | inhibition [1] | inhibition [2] | further results
COc1ccc(C(=O)OC[C@H]2O[C@@H](O[C@]34C[C@@H]5[C@@]6(O)C[C@]3(C)OC(O6)[C@]54COC(=O)c3ccccc3)[C@H](O)[C@@H](O)[C@@H]2O)cc1 | 2.36 | 2.82 |  |  | 
CO[C@@H]1O[C@@]2(C)CC(=O)[C@H]3C[C@]2(O[C@@H]2O[C@H](COC(=O)c4ccccc4)[C@@H](O)[C@H](O)[C@H]2O)[C@]13COC(=O)c1ccccc1 |  |  | inactive | inactive | 
C[C@@]12C[C@@]3(O)O[C@@H](O1)[C@]1(COC(=O)c4ccccc4)[C@@H]3C[C@]12O[C@@H]1O[C@H](COC(=O)c2ccc(O)cc2)[C@@H](O)[C@H](O)[C@H]1O | 0.52 |  |  |  | 
C[C@@]12C[C@@]3(O)O[C@@H](O1)[C@]1(COC(=O)c4ccccc4)[C@H]3C[C@@]12O[C@@H]1O[C@H](COC(=O)c2ccccc2)[C@@H](O[C@@H]2O[C@H](CO)[C@@H](O)[C@H](O)[C@H]2O)[C@H](O)[C@H]1O | 2.29 |  |  | inactive | 
COc1ccc(C(=O)OC[C@@]23[C@@H](OC)O[C@@]4(C)CC(=O)[C@H]2C[C@]34O[C@@H]2O[C@H](COC(=O)c3ccccc3)[C@@H](O)[C@H](O)[C@H]2O)cc1 |  |  | inactive | inactive | 
CO[C@]12C[C@]3(C)O[C@H](O1)[C@]1(COC(=O)c4ccc(O)cc4)[C@H]2C[C@@]13O[C@@H]1O[C@H](CO)[C@@H](O)[C@H](O)[C@H]1O |  |  | inactive | inactive | 
COc1ccc(C(=O)OC[C@]23C4O[C@]5(O)C[C@](C)(O4)[C@]2(O[C@@H]2O[C@H](COC(=O)c4ccccc4)[C@@H](O)[C@H](O)[C@H]2O)C[C@H]53)cc1 | 1.29 | 1.6 |  |  | 
COc1ccc(C(=O)OC[C@]23C4O[C@]5(OC)C[C@](C)(O4)[C@]2(O[C@@H]2O[C@H](COC(=O)c4ccccc4)[C@@H](O)[C@H](O)[C@H]2O)C[C@H]53)cc1 |  |  | inactive | inactive | 
CO[C@H]1O[C@@]2(C)CC(=O)[C@@H]3C[C@@]2(O[C@@H]2O[C@H](CO)[C@@H](O)[C@H](O)[C@H]2O)[C@]13COC(=O)c1ccc(O)cc1 |  |  | inactive | inactive | 
COc1ccc(C(=O)OC[C@]23[C@H]4O[C@]5(O)C[C@](C)(O4)[C@@]2(O[C@@H]2O[C@H](CO)[C@@H](O)[C@H](O)[C@H]2O)C[C@H]35)cc1 | 2.67 | 3.67 |  |  | 
COc1cc(C(=O)OC[C@H]2O[C@@H](O[C@@]34C[C@H]5[C@@]3(COC(=O)c3ccccc3)[C@H]3O[C@]5(O)C[C@]4(C)O3)[C@H](O)[C@@H](O)[C@@H]2O)ccc1O | 2.02 |  |  |  | 
COc1ccc(C(=O)OC[C@H]2O[C@@H](O[C@]34C[C@@H]5C(=O)C[C@]3(C)O[C@H](OC)[C@]54COC(=O)c3ccccc3)[C@H](O)[C@@H](O)[C@@H]2O)cc1 |  |  | inactive | inactive | 
COc1cc(C(=O)OC[C@H]2O[C@@H](O[C@@]34C[C@H]5[C@@]3(CO)[C@H]3O[C@]5(O)C[C@]4(C)O3)[C@H](O)[C@@H](O)[C@@H]2O)ccc1O | 0.89 | 1.12 |  |  | 
C[C@@]12C[C@@]3(O)OC(O1)[C@]1(COC(=O)c4ccc(O)cc4)[C@@H]3C[C@@]21O[C@@H]1O[C@H](COC(=O)c2ccccc2)[C@@H](O)[C@H](O)[C@H]1O | 0.58 | 0.85 |  |  | 
C[C@@]12C[C@@]3(O)OC(O1)[C@]1(COC(=O)c4ccc(O)cc4)[C@@H]3C[C@@]21O[C@@H]1O[C@H](COC(=O)c2ccccc2)[C@@H](O[C@@H]2O[C@H](CO)[C@@H](O)[C@H](O)[C@H]2O)[C@H](O)[C@H]1O | 0.33 | 0.43 |  |  | Activity [3]: < 10%; Activity [4]: < 10%; Activity [5]: 80.1%; Activity [6]: < 10%; Activity [7]: 89.3%; Activity [8]: < 10%
C[C@@]12C[C@@]3(O)O[C@@H](O1)[C@]1(COC(=O)c4ccc(O)cc4)[C@H]3C[C@@]12O[C@@H]1O[C@H](COC(=O)c2cc(O)c(O)c(O)c2)[C@@H](O)[C@H](O)[C@H]1O | 0.14 | 0.25 |  |  | inhibition [9]: Active; inhibition [10]: inactive; inhibition [11]: Active; inhibition [12]: Active
COc1ccc(C(=O)OC[C@H]2O[C@@H](O[C@]34C[C@@H]5[C@@]6(O)C[C@]3(C)OC(O6)[C@]54COC(=O)c3ccc(O)cc3)[C@H](O)[C@@H](O)[C@@H]2O)cc1 | 0.41 | 0.97 |  |  | 
CO[C@]12C[C@]3(C)OC(O1)[C@]1(COC(=O)c4ccccc4)[C@@H]2C[C@@]31O[C@@H]1O[C@H](COC(=O)c2ccccc2)[C@@H](O)[C@H](O)[C@H]1O |  |  | inactive | inactive | 
CO[C@H]1O[C@@]2(C)CC(=O)[C@H]3C[C@]2(O[C@@H]2O[C@H](COC(=O)c4ccccc4)[C@@H](O)[C@H](O)[C@H]2O)[C@]13COC(=O)c1ccccc1 |  |  | inactive | inactive | 
C[C@@]12C[C@@]3(O)O[C@@H](O1)[C@]1(COC(=O)c4ccc(O)cc4)[C@@H]3C[C@]12O[C@@H]1O[C@H](CO)[C@@H](O)[C@H](O)[C@H]1O | 2.28 | 3.29 |  |  | 
C[C@@]12C[C@@]3(O)O[C@@H](O1)[C@]1(COC(=O)c4ccccc4)[C@@H]3C[C@]12O[C@@H]1O[C@H](COC(=O)c2cc(O)c(O)c(O)c2)[C@@H](O)[C@H](O)[C@H]1O | 0.21 | 0.32 |  |  | inhibition [13]: inactive; inhibition [14]: Active; inhibition [15]: Active; inhibition [16]: Active
C[C@@]12C[C@@]3(O)O[C@@H](O1)[C@]1(COC(=O)c4ccc(O)cc4)[C@H]3C[C@@]12O[C@@H]1O[C@H](COC(=O)c2ccc(O)cc2)[C@@H](O)[C@H](O)[C@H]1O | 0.34 | 0.67 |  |  | 
